The structures appear in SMILES notation.

Holding throughout (format): functional, cell-based
In one experiment the test system is HCT-116. The experiment in a line: Cytotoxicity against human HCT116 cells after 4 days by MTT assay. The note with it: HCT-116, 96 h. In a few lines: (§1)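 Cells seeded as single-cell suspension, 2 × 10³ cells/well, onto serially diluted compounds in microplates; cultured 4 d. Viable cells counted with a cell counting kit. IC50 taken as concentration giving 50% growth inhibition relative to untreated control.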
In general terms: Tetrazolium dyes change colour on reduction, which living cells bring about.

The next experiment has as its system QG-56. The experiment in a line: Cytotoxicity against human QG56 cells after 4 days by MTT assay. The note with it: QG-56, 96 h. In a few lines: as §1
The test system of the next experiment is DU-145. The experiment in a line: Cytotoxicity against human DU145 cells after 4 days by MTT assay. The note with it: DU-145, 96 h. In a few lines:
as §1

By IC50 is commonly meant the concentration needed to halve the response being measured. For `C=CCOc1cc2c(cc1OC)[C@@]1(CS[C@@H]3c4c(OC(C)=O)c(C)c5c(c4[C@@H](COC1=O)N1[C@@H]3[C@H]3c4c(cc(C)c(OC)c4OCC=C)C[C@@H]([C@@H]1C#N)N3C)OCO5)N(C(=O)/C=C/c1ccccc1)CC2`, the IC50 with HCT-116 was 630 nM; with QG-56 it was more than 1000 nM; in the experiment on DU-145, more than 1000 nM.
Regarding `COc1cc2c(cc1O)CCN(C(=O)/C=C/c1ccccc1)[C@]21CS[C@@H]2c3c(OC(C)=O)c(C)c4c(c3[C@@H](COC1=O)N1[C@@H]2[C@H]2c3c(cc(C)c(OC)c3O)C[C@@H]([C@@H]1C#N)N2C)OCO4`, the 50% inhibitory concentration (IC50) in the experiment on HCT-116 was found to be 0.053 nM; with QG-56 it was 0.33 nM; in the experiment with DU-145, 0.24 nM.
The corresponding values for `C=CCOc1cc2c(cc1OC)[C@@]1(CS[C@@H]3c4c(OC(C)=O)c(C)c5c(c4[C@@H](COC1=O)N1[C@@H]3[C@H]3c4c(cc(C)c(OC)c4OCC=C)C[C@@H]([C@@H]1C#N)N3C)OCO5)N(CC=C)CC2` are 620 nM, more than 1000 nM and more than 1000 nM.
The corresponding values for `C=CCOc1cc2c(cc1OC)[C@@]1(CS[C@@H]3c4c(OC(C)=O)c(C)c5c(c4[C@@H](COC1=O)N1[C@@H]3[C@H]3c4c(cc(C)c(OC)c4OCC=C)C[C@@H]([C@@H]1C#N)N3C)OCO5)N(C(=O)c1ccccc1Br)CC2` are more than 1000 nM, more than 1000 nM and more than 1000 nM.
The corresponding values for `COc1cc2c(cc1O)CCN(C(=O)c1cccc3ncccc13)[C@]21CS[C@@H]2c3c(OC(C)=O)c(C)c4c(c3[C@@H](COC1=O)N1[C@@H]2[C@H]2c3c(cc(C)c(OC)c3O)C[C@@H]([C@@H]1C#N)N2C)OCO4` are 0.086 nM, 0.36 nM and 0.92 nM.
As to `C=CCOc1cc2c(cc1OC)[C@@]1(CS[C@@H]3c4c(OC(C)=O)c(C)c5c(c4[C@@H](COC1=O)N1[C@@H]3[C@H]3c4c(cc(C)c(OC)c4OCC=C)C[C@@H]([C@@H]1C#N)N3C)OCO5)N(C(=O)c1ccc([N+](=O)[O-])cc1)CC2`, the IC50 in the experiment on HCT-116 came to 260 nM; in the experiment on QG-56 it was 790 nM; in the experiment with DU-145, 590 nM.
For `COc1cc2c(cc1O)CCN(C(=O)/C=C/c1ccc([N+](=O)[O-])cc1)[C@]21CS[C@@H]2c3c(OC(C)=O)c(C)c4c(c3[C@@H](COC1=O)N1[C@@H]2[C@H]2c3c(cc(C)c(OC)c3O)C[C@@H]([C@@H]1C#N)N2C)OCO4`, the IC50 with HCT-116 was 0.6 nM; in the experiment with QG-56, 2.4 nM; with DU-145, 0.81 nM.
As for `COc1cc2c(cc1O)CCN(C(=O)c1ccc3ncccc3c1)[C@]21CS[C@@H]2c3c(OC(C)=O)c(C)c4c(c3[C@@H](COC1=O)N1[C@@H]2[C@H]2c3c(cc(C)c(OC)c3O)C[C@@H]([C@@H]1C#N)N2C)OCO4`, the IC50 in the experiment on HCT-116 turned out to be 0.045 nM; in the experiment on QG-56 it was 0.16 nM; in the experiment with DU-145, 0.043 nM.
Turning to `COc1cc2c(cc1O)CCN(C(=O)c1ccnc3ccccc13)[C@]21CS[C@@H]2c3c(OC(C)=O)c(C)c4c(c3[C@@H](COC1=O)N1[C@@H]2[C@H]2c3c(cc(C)c(OC)c3O)C[C@@H]([C@@H]1C#N)N2C)OCO4`, the half-maximal inhibitory concentration (IC50) amounted to 0.067 nM in the experiment with HCT-116, 0.23 nM with QG-56 and 0.16 nM in the experiment with DU-145.
The corresponding values for `COc1cc2c(cc1O)CCN(C(=O)c1ccccc1)[C@]21CS[C@@H]2c3c(OC(C)=O)c(C)c4c(c3[C@@H](COC1=O)N1[C@@H]2[C@H]2c3c(cc(C)c(OC)c3O)C[C@@H]([C@@H]1C#N)N2C)OCO4` are 0.37 nM, 1 nM and 1.1 nM.
The corresponding values for `C=CCOc1cc2c(cc1OC)[C@@]1(CS[C@@H]3c4c(OC(C)=O)c(C)c5c(c4[C@@H](COC1=O)N1[C@@H]3[C@H]3c4c(cc(C)c(OC)c4OCC=C)C[C@@H]([C@@H]1C#N)N3C)OCO5)N(C(=O)c1ccc3ncccc3c1)CC2` are 150 nM, 260 nM and 180 nM.
The corresponding values for `COc1cc2c(cc1O)CCN(C(=O)c1cccnc1)[C@]21CS[C@@H]2c3c(OC(C)=O)c(C)c4c(c3[C@@H](COC1=O)N1[C@@H]2[C@H]2c3c(cc(C)c(OC)c3O)C[C@@H]([C@@H]1C#N)N2C)OCO4` are 0.13 nM, 0.4 nM and 0.72 nM.
`C=CCN1CCc2cc(O)c(OC)cc2[C@@]12CS[C@@H]1c3c(OC(C)=O)c(C)c4c(c3[C@@H](COC2=O)N2[C@@H]1[C@H]1c3c(cc(C)c(OC)c3O)C[C@@H]([C@@H]2C#N)N1C)OCO4`: the IC50 in the experiment on HCT-116 is 0.5 nM; with QG-56, 1.8 nM; in the experiment on DU-145, 1.2 nM.
The corresponding values for `COc1cc2c(cc1O)CCN(C(=O)c1cccc([N+](=O)[O-])c1)[C@]21CS[C@@H]2c3c(OC(C)=O)c(C)c4c(c3[C@@H](COC1=O)N1[C@@H]2[C@H]2c3c(cc(C)c(OC)c3O)C[C@@H]([C@@H]1C#N)N2C)OCO4` are 0.14 nM, 0.43 nM and 0.73 nM.
The like results for `COc1cc2c(cc1O)CCN[C@]21CS[C@@H]2c3c(OC(C)=O)c(C)c4c(c3[C@H](COC1=O)N1[C@@H]2[C@H]2c3c(cc(C)c(OC)c3O)C[C@@H]([C@@H]1C#N)N2C)OCO4` [ECTEINASCIDIN 770] were, in that order, 0.6 nM, 2.4 nM and 0.81 nM.
The like results for `C=CCOc1cc2c(cc1OC)[C@@]1(CS[C@@H]3c4c(OC(C)=O)c(C)c5c(c4[C@@H](COC1=O)N1[C@@H]3[C@H]3c4c(cc(C)c(OC)c4OCC=C)C[C@@H]([C@@H]1C#N)N3C)OCO5)N(C(=O)c1ccc(Br)cc1)CC2` were, in that order, 480 nM, more than 1000 nM and 730 nM.
Regarding `C=CCOc1cc2c(cc1OC)[C@@]1(CS[C@@H]3c4c(OC(C)=O)c(C)c5c(c4[C@@H](COC1=O)N1[C@@H]3[C@H]3c4c(cc(C)c(OC)c4OCC=C)C[C@@H]([C@@H]1C#N)N3C)OCO5)N(C(=O)c1ccccc1)CC2`, the 50% inhibitory concentration (IC50) in the experiment on HCT-116 stood at 190 nM; in the experiment with QG-56, 690 nM; in the experiment on DU-145, 540 nM.
The like results for `COc1cc2c(cc1O)CCN(C(=O)c1ccc([N+](=O)[O-])cc1)[C@]21CS[C@@H]2c3c(OC(C)=O)c(C)c4c(c3[C@@H](COC1=O)N1[C@@H]2[C@H]2c3c(cc(C)c(OC)c3O)C[C@@H]([C@@H]1C#N)N2C)OCO4` were, in that order, 0.38 nM, 1.1 nM and 1 nM.
For the compound `C=CCOc1cc2c(cc1OC)[C@@]1(CS[C@@H]3c4c(OC(C)=O)c(C)c5c(c4[C@@H](COC1=O)N1[C@@H]3[C@H]3c4c(cc(C)c(OC)c4OCC=C)C[C@@H]([C@@H]1C#N)N3C)OCO5)N(C(=O)/C=C/c1ccc([N+](=O)[O-])cc1)CC2`, the IC50 in the experiment on HCT-116 came to 520 nM; in the experiment on QG-56 it was 8500 nM; with DU-145, 7500 nM.
The like results for `C=CCOc1c(OC)c(C)cc2c1[C@@H]1[C@@H]3[C@@H]4SC[C@]5(C(=O)OC[C@H](c6c7c(c(C)c(OC(C)=O)c64)OCO7)N3[C@@H](C#N)[C@H](C2)N1C)c1cc(OC)c(O)cc1CCN5C(=O)/C=C/c1ccc([N+](=O)[O-])cc1` were, in that order, 2.7 nM, 9.8 nM and 5 nM.
The like results for `C=CCOc1cc2c(cc1OC)[C@@]1(CS[C@@H]3c4c(OC(C)=O)c(C)c5c(c4[C@@H](COC1=O)N1[C@@H]3[C@H]3c4c(cc(C)c(OC)c4OCC=C)C[C@@H]([C@@H]1C#N)N3C)OCO5)N(C(=O)c1ccncc1)CC2` were, in that order, 280 nM, 790 nM and 590 nM.
For `COc1cc2c(cc1O)CCN(C(=O)c1c[nH]c3ccccc13)[C@]21CS[C@@H]2c3c(OC(C)=O)c(C)c4c(c3[C@@H](COC1=O)N1[C@@H]2[C@H]2c3c(cc(C)c(OC)c3O)C[C@@H]([C@@H]1C#N)N2C)OCO4`, the figures for the concentration for half-maximal inhibition (IC50) in the experiment on HCT-116, with QG-56 and in the experiment with DU-145 were 0.16 nM, 0.46 nM and 0.45 nM, respectively.
The corresponding values for `C=CCOc1cc2c(cc1OC)[C@@]1(CS[C@@H]3c4c(OC(C)=O)c(C)c5c(c4[C@@H](COC1=O)N1[C@@H]3[C@H]3c4c(cc(C)c(OC)c4O)C[C@@H]([C@@H]1C#N)N3C)OCO5)NCC2` are 2.4 nM, 12 nM and 7.1 nM.
The like results for `C=CCOc1cc2c(cc1OC)[C@@]1(CS[C@@H]3c4c(OC(C)=O)c(C)c5c(c4[C@@H](COC1=O)N1[C@@H]3[C@H]3c4c(cc(C)c(OC)c4OCC=C)C[C@@H]([C@@H]1C#N)N3C)OCO5)N(C(=O)c1cccc([N+](=O)[O-])c1)CC2` were, in that order, 180 nM, 520 nM and 270 nM.
The corresponding values for `C=CCOc1cc2c(cc1OC)[C@@]1(CS[C@@H]3c4c(OC(C)=O)c(C)c5c(c4[C@@H](COC1=O)N1[C@@H]3[C@H]3c4c(cc(C)c(OC)c4OCC=C)C[C@@H]([C@@H]1C#N)N3C)OCO5)N(C(=O)c1c[nH]c3ccccc13)CC2` are 0.45 nM, more than 1000 nM and more than 1000 nM.
As to `C=CCOc1cc2c(cc1OC)[C@@]1(CS[C@@H]3c4c(OC(C)=O)c(C)c5c(c4[C@@H](COC1=O)N1[C@@H]3[C@H]3c4c(cc(C)c(OC)c4OCC=C)C[C@@H]([C@@H]1C#N)N3C)OCO5)N(C(=O)c1cccc3ncccc13)CC2`, the values for the half-inhibitory concentration (IC50) in the experiment with HCT-116, in the experiment on QG-56 and with DU-145 were 320 nM, 640 nM and 550 nM, respectively.

The values above are taken from ChEMBL document CHEMBL1806456, “Chemistry of ecteinascidins. Part 3: preparation of 2'-N-acyl derivatives of ecteinascidin 770 and evaluation of cytotoxicity” (Bioorg Med Chem, 2011).
